Assay outcomes as filed in PubChem.
PGE2 EP2 inh = human EP2 receptor antagonists, primary screen, TR-FRET cAMP, C6 glioma cells. Prostaglandin E2 receptor EP2 subtype (Homo sapiens), P43116. C6 glioma cells expressing human EP2; cells stimulated with saturating PGE2. inhibition, % at 25 µM. actives 0.52% (n = 260,000);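 active = percent inhibition above 40 after rounding to a whole number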;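 also: rat C6 glioma host cells with rolipram phosphodiesterase inhibitor present; the protocol text gives 20 µM as final concentration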
MC4R antagonist = MC4R antagonists of cAMP signaling, primary screen, cell-based, TR-FRET, antagonist arm of biased-ligand search. inhibition, % at 6.5 µM. actives 0.48% (n = 360,000). AID 540295, 2011. Melanocortin receptor 4 (Homo sapiens), P32245. MC4R-expressing cells, MTII-stimulated cAMP, LANCE TR-FRET;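 active = inhibition above its plate's cutoff, the mean of tested wells on that plate plus 3 SD, cut at about 29% in these data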;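 also: 0% = Melanotan II alone and 100% = Melanotan II plus saturating MCL0020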
Target sequence (P32245 whole entry, looked up): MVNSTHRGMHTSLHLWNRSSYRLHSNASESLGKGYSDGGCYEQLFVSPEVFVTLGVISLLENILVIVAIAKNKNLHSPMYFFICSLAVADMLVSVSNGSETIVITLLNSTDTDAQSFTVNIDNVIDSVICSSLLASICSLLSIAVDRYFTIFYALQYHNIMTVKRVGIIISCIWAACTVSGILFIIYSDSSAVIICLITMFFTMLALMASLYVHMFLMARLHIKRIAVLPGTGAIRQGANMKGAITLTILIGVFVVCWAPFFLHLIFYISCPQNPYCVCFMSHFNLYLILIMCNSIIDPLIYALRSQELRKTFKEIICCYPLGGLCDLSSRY
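Test system: U2OS cells stably expressing human melanocortin 4 receptor (MC4R); also added: Melanotan II challenge; compound: 6.5 µM single dose; timing: 30-min compound preincubation, 1-h Melanotan II challenge, 1-h detection, room temperature; signal: Eu-cAMP/anti-cAMP TR-FRET, emission 671 nm; repeats: one well per compound, no replicates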
T cell modulator = modulators of CD8 T cell-vesicle binding, primary screen, mouse 2C CD8+ T cells, flow cytometry | actives 0.068% (n = 330,000) | 2C CD8+ T cell-vesicle binding; stronger effect = lower value | response (vesicle binding), % at 7 µM | AID 2052, 2009;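 active = response, share of CD8 T cells binding vesicles, and their 90th percentile fluorescence all below set limits, cut at about 80% in these data, passing the limit was not always enough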;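 also: values below 100% mean blocked vesicle binding to the CD8+ T cells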
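Read-out – percent CD8+ FL2 mean versus row control · System – murine 2C transgenic CD8+ T lymphocytes · Times – 1.5 h cell–vesicle binding at 37 °C, then 20 min icy labelling · Control set – naked vesicles low, QL9 vesicles with vehicle high · Detection – cytometric PE anti-B7-1 and Alexa647 anti-CD8 signals after 1% paraformaldehyde fixation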
Granule exo inh = LAMP-1 surface exposure blockers, TALL-104 cells – cell-based, flow cytometry, MLPCN library, primary screen | TALL-104 LAMP-1 surface exposure; cells stimulated with thapsigargin and PMA | actives 0.66% (n = 360,000) | inhibition, % at 10 µM | AID 651702, 2012;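 active = inhibition above about 55%, limit read from the data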
MC4R ag barr = MC4R agonists recruiting beta-arrestin, primary screen, cell-based, luminescence, agonist arm of biased-ligand search. Melanocortin receptor 4 (Homo sapiens), P32245. U2OS MC4R beta-arrestin complementation; percent of melanotan II response, DMSO zero. activation, % at 8.9 µM. actives 0.98% (n = 360,000). AID 540308, 2011;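 active = activation above a per-plate cutoff, the mean activation of sample wells on that plate plus 3 SD, cut at about 8% in these data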
EP2 mod = EP2 receptor modulators, cAMP readout, primary screen, cell-based, HTRF cAMP, PGE2 stimulation. AID 940, 2007. Prostaglandin E2 receptor EP2 subtype (Homo sapiens), P43116. induction, % at 25 µM. actives 0.83% (n = 260,000). EP2-expressing cells, cAMP HTRF FRET, PGE2 co-stimulation;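 active = compounds whose cAMP rise, as percent of the full-agonist control response, exceeds 60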;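 also: rat C6 glioma line stably carrying human EP2 under a CMV promoter; the protocol text gives 20 µM as final concentration; 100% = response of wells given 1 µM PGE2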
Numbers without * were called inactive; i = inactive; . = no result shown; ! = repeats disagree. Rows were chosen to be rich in hits. Some 2.6% of all compounds tested hit in one or more screens of this group.

SMILES	PGE2 EP2 inh	MC4R antagonist	T cell modulator	Granule exo inh	MC4R ag barr	EP2 mod
CC(C)NC(=O)C1(C)CCN1C(=O)c1cccn1C (configuration not stated)	.	5	.	-8	0	.
Cc1ccc(C(O)(C(=O)NN(C(=O)c2ccccc2)c2ccccc2)c2ccc(C)cc2)cc1	8	5	85	-3	8.3*	6
CCOc1cc(C#N)c(NC(=O)c2cccnc2)cc1OCC	7	-8	172	5	-2	-5
O=C(C[n+]1ccc2ccccc2c1)c1cccc2ccccc12	7	-1	147	1	0	-27
NC(N)=NC(N)=Nc1c(F)c(F)c(F)c(F)c1F	64*	.	.	.	.	-122
Cc1ccc2occ(C(=O)c3ccco3)c(=O)c2c1	2	5	272	-3	1	34
O=C(/C=C/c1ccccc1)NCCc1c[nH]c2ccccc12	74*	-2	281	-3	0	-134
Oc1c(N=Nc2ccccn2)ccc2ccccc12	4	10	233	102*	-6	-7
CCOC(=O)C(=N/O)/C(C)=N/NC(=O)C(=O)Nc1cc(Cl)ccc1Cl	9	3	784	78*	-3	48
O=C1C(Nc2ccccc2)=C/C(=N/S(=O)(=O)c2cccs2)c2ccccc21	38	-25	348	75*	-2	-56
Cc1cc(NC(=O)CSc2nc3sc(C)c(C)c3c(=O)n2C2CCCC2)no1	24	0	423	-1	8	-1
CCc1ccc(OCC(=O)NC(=S)Nc2ccc(S(=O)(=O)NC3CCCCC3)cc2)cc1	14	-9	275	2	8.3*	-24
CC(=O)Oc1ccc(C(c2ccc(OC(C)=O)cc2)c2ccccn2)cc1	11	-31	481	0	75*	6
CC(=O)C(C(C)=O)c1c(Cl)c(O)c(O)c2c(C(=O)c3ccccc3)coc12	57*	1	190	91*	-1	-27
O=C(C=Cc1ccccc1F)c1ccccc1	.	.	.	-2	.	.
Cc1cccc(Oc2nc3ccccn3c(=O)c2/C=C(\C#N)C(=O)NC2CCS(=O)(=O)C2)c1C (configuration not stated)	.	10	215	68*	1	.
O=[N+]([O-])c1cc(Cc2cc([N+](=O)[O-])c3cccnc3c2O)c(O)c2ncccc12	75*	.	.	.	.	-16
CC1(c2ccccc2NC(=O)c2cccs2)CC1	10	.	.	.	.	65*
Cc1cc(C)c2nc(N3CCCCC3)c(C#N)cc2c1	7	.	.	.	.	63*
Cc1ccccc1OCCn1c(=O)sc2ccccc21	2	2	137	1	-1	63*!
Cc1ccc(NC2=NCC(=O)N2Cc2ccc3c(c2)OCO3)cc1	6	22	312	0	0	32
Cc1ccccc1OCC(=O)NC(=S)Nc1ccc(S(=O)(=O)NC2CCCCC2)cc1	6	4	318	-1	3	-2
CCCCCC1CC(=O)NC1(C(=O)OCC)C(=O)OCC (configuration not stated)	.	-3	.	21	-1	.
O=S(=O)(Nc1ccc(S(=O)(=O)N2CCc3ccccc32)cc1)c1ccccc1	13	.	.	.	.	2
COC(=O)c1[nH]c2ccccc2c1NC(=O)/C=C/c1ccc2c(c1)OCO2	5	-4	157	9	8.4*	-2
SMILES	PGE2 EP2 inh	MC4R antagonist	T cell modulator	Granule exo inh	MC4R ag barr	EP2 mod
COC(=O)c1c(NC(=O)c2ccccc2F)sc(C(=O)N2CCCCC2)c1C	24	.	.	.	.	23
CC(C)CCN1CCNC(=O)C1CC(=O)NCCCN1CCOCC1 (configuration not stated)	.	-1	470	0	-1	.
Cc1cccn2c(=O)c(/C=C(\C#N)C(=O)NC3CCS(=O)(=O)C3)c(N3CCC(C)CC3)nc12 (configuration not stated)	4	14	212	1	-1	3
O=c1c2c([N+](=O)[O-])cc([N+](=O)[O-])cc2sn1-c1ccc(Br)cc1	7	7	i	92*	-3	-57
O=C1CC(C(=O)Nc2ccc3c(c2)OCO3)SC(=Nc2ccccc2)N1 (configuration not stated)	7	.	.	.	.	-31
O=C(O)c1ccc(NC(=S)NC(=O)c2ccc(-c3ccccc3)cc2)cc1	66*	14	226	1	-1	-89
Cc1ccc(NC(=S)N(CCN2CCOCC2)Cc2ccccc2F)cc1Cl	3	3	574	-2	-1	19
CC1CCc2c(sc3nc(C(C)(C)C)nc(N4CCN(C(=O)CCl)CC4)c23)C1 (configuration not stated)	.	23	157	-5	19*	.
C#CCOCCOCCOCCNc1nc(N2CCN(C(=O)C([C@@H](C)CC)n3cc(C(N)CO)nn3)CC2)nc(N2CCN(C(=O)[C@H](CCC(=O)O)n3cc(C(N)CC(C)C)nn3)CC2)n1 (some centres not stated)	.	1	i	1	-1	-15
CC(O)Cn1c(=O)c2c(nc(Br)n2Cc2ccccc2)n(C)c1=O (configuration not stated)	10	0	272	-1	-1	9
O=C(NCc1ccccc1)c1ccc(-c2ccc(F)c(F)c2)c2ccoc12	.	13	.	-2	2	.
Cc1ccc(S(=O)(=O)N2CCOCC2)cc1C(=O)N1CCN(S(=O)(=O)c2cccs2)CC1	5	5	184	10	2	14
Nc1cc2nc3ccccc3oc-2cc1=O	42*	-10	280	22	-1	-40
Cc1ccc(NC(=O)c2ccccc2)s1	10	5	396	5	-3	-12
COC(=O)c1ccc(-c2nc3ccccc3o2)cc1	12	.	.	.	.	4
Cc1cccc(NC(=O)CSc2nc(=O)n(CCN3CCOCC3)c3c2CCCC3)c1C	.	16	159	-15	0	.
Cc1cccc(NS(=O)(=O)c2ccc3nc(-c4ccccc4)[nH]c3c2)c1C	7	-1	210	1	9.0*	-49
COc1cccc(C2=NN(C(=O)c3ccccc3)C(O)(C(F)(F)F)C2)c1 (configuration not stated)	.	-2	657	0	1	64*
Cc1ccc(N=Nc2c(O)c(S(=O)(=O)O)cc3cc(S(=O)(=O)O)ccc23)c(C)c1	42*	.	.	.	.	10
CN(C)C(=O)COc1ccc2c3c(c(=O)oc2c1)CCCC3	.	5	103	-12	-1	.
